TRPC4 PAM: positive allosteric modulators of TRPC4, primary screen, cell-based, mouse TRPC4beta, HEK293 mu-opioid, Fluo-4 calcium | DAMGO EC20, Fluo-4 Ca2+ flux; stronger effect = higher value | B-score at 10 µM | actives 0.42% (n = 310,000);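 active means B-score of calcium response area above 5 SD of library B-scores, with initial fluorescence ratio within 5 SD of library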;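 further: B-score of integrated fluorescence ratio over time as area under calcium response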
TRPC4 agonist: activators of mouse TRPC4 channel, primary screen, Fluo4 calcium, HEK293 TRPC4beta/mu-opioid cells. B-score at 10 µM. actives 0.49% (n = 310,000). Short transient receptor potential channel 4 (Mus musculus), Q9QUQ5. Fluo4 calcium fluorescence; stronger effect = higher value;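 active means B-score above 5 SD of library B-scores, and initial fluorescence ratio not above library mean plus 5 SD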;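 further: positive B-score marks a calcium rise read as TRPC4 activation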
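Incubation: 45 min room-temperature Fluo4 loading, 110 s read / System: HEK293 cells stably co-expressing mouse TRPC4beta and mu-opioid receptor / Signal: Fluo4 fluorescence, kinetic / Control set: buffer (low) and maximal DAMGO (high) / Measure: integrated baseline-normalised fluorescence ratio, converted to per-well B score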
TRPC6 inh: mouse TRPC6 channel inhibitors, primary screen, cell-based, HEK293, membrane potential dye. Short transient receptor potential channel 6 (Mus musculus), Q61143. ACh-evoked depolarization; stronger effect = lower value. B-score at 10 µM. actives 1.1% (n = 310,000). AID 2553, 2010;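 active means B-score under library mean minus 3 SD, initial fluorescence not abnormally high, positive integrated signal ratio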;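 further: B-score derived from integrated fluorescence ratio over the kinetic read; more negative B-score means stronger inhibition of depolarization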
Target sequence (Q61143 whole entry, looked up): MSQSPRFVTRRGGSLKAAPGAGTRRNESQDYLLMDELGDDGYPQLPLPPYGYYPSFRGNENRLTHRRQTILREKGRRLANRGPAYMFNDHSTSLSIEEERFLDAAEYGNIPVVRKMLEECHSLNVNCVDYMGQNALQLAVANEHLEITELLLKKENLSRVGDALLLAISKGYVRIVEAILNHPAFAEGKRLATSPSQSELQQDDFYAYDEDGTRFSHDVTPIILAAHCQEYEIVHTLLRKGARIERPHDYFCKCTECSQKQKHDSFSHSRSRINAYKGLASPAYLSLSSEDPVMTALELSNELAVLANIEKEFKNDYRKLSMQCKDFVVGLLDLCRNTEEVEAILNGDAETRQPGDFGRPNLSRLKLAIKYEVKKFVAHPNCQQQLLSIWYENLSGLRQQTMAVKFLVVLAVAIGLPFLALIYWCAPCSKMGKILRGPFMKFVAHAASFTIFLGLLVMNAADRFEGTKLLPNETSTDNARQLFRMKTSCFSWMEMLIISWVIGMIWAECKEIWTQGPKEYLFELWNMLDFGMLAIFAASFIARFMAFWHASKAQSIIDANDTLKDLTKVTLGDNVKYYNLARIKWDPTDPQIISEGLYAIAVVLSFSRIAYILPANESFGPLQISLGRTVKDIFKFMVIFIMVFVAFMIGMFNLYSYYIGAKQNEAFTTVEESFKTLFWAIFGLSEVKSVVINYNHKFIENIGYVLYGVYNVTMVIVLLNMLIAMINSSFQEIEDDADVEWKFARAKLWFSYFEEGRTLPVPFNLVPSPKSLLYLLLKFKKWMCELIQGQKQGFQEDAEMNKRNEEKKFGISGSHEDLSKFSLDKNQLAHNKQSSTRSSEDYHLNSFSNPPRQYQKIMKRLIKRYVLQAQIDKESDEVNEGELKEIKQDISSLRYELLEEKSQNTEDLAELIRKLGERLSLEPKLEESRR
TRPC6 activator: mouse TRPC6 channel activators, primary screen, cell-based, HEK293, membrane potential dye. Short transient receptor potential channel 6 (Mus musculus), Q61143. HEK293-TRPC6 membrane potential dye fluorescence; stronger effect = higher value. B-score at 10 µM. actives 0.13% (n = 310,000);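 active means B-score of the integrated fluorescence ratio above library mean plus 3 SD, and starting fluorescence ratio within library mean plus 5 SD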;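 further: higher score means more depolarization so channel activation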
TRPC4 block: inhibitors of mouse TRPC4 channel, primary screen, Fluo4 calcium, HEK293 TRPC4beta/mu-opioid cells | Short transient receptor potential channel 4 (Mus musculus), Q9QUQ5 | DAMGO-evoked Fluo4 calcium flux; stronger effect = lower value | B-score at 10 µM | actives 0.39% (n = 300,000);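 active means B-score over 3 SD under the library average, no early fluorescence shift, positive overall ratio signal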
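Assay system: HEK293 cells with stable TRPC4beta plus mu-opioid receptor expression. Dosing: single dose. Measured by: Fluo4 Ca2+ flux fluorescence. Also added: DAMGO in two steps, submaximal then maximal. Read-out: B score from integrated Fluo4 fluorescence ratio.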
* = called active by the depositor; i = inactive. Hits are enriched below; roughly 2.3% of the tested compounds scored in any of these assays.

SMILES	TRPC4 PAM	TRPC4 agonist	TRPC6 inh	TRPC6 activator	TRPC4 block
O=C(NCc1ccccc1)c1c(Cl)nc(Cl)c(Cl)c1Cl	i	i	i	i	-6*
Cc1ccc(NC(=S)N2CCCN(Cc3ccc(F)cc3)C2)c(C)c1	i	60*	i	i	i
O=C(COc1ccc([N+](=O)[O-])cc1)NCCC1=CCCCC1	i	i	i	i	i
COCCn1c(SCc2ccc(OC)c(F)c2)nc2ccccc2c1=O	i	i	i	i	-7*
COc1ccc(C(C(=O)NC2CCCCC2)N(C(=O)Cc2c[nH]c3ccccc23)c2ccccc2C)cc1OC (stereo not drawn)	11*	i	i	i	i
Cc1nnc(SCC(=O)Nc2ccc([N+](=O)[O-])cc2)n1CC1CCCO1 (stereo not drawn)	i	i	i	i	i
O=C(COc1ccccc1)NNC(=S)NC(=O)c1ccccc1	i	46*	i	i	i
CCOC(=O)N1CCN(S(=O)(=O)c2c(C)nc3scc(C)n3c2=O)CC1	i	i	i	i	i
CN(C)c1ncc(S(=O)(=O)c2ccccc2)c(=O)[nH]1	i	i	i	i	i
Brc1ccc(OCc2ccccc2)c(CNCc2ccncc2)c1	i	i	i	i	-5*
Fc1ccc(-n2cc(CNCCc3ccncc3)c(-c3ccccc3Cl)n2)cc1	i	i	i	i	-6*
Cc1ccc(/C=N/NC(=O)C2COc3ccccc3O2)s1 (stereo not drawn)	76*	i	i	i	i
Clc1ccc(OCCCN2CCCCC2)c(Br)c1	i	i	i	i	i
CN(C)CCCN(C(=O)c1ccc2ccccc2c1)c1nc2cc3c(cc2s1)OCO3	i	i	i	i	i
N/C(=N\OC(=O)COc1ccc2ccccc2c1)c1ccncc1	i	i	i	i	i
Cc1ccc(-c2cc(C(=O)Nc3ccc(S(=O)(=O)Nc4ncccn4)cc3)[nH]n2)c(O)c1C	i	i	i	i	i
CCCC(=O)Nc1cc(C)c2c(=O)oc3ccccc3c2n1	i	i	i	i	i
C=CCn1c(SCC(=O)Nc2sc3c(c2C#N)CCC3)nnc1C1COc2ccccc2O1 (stereo not drawn)	i	i	i	i	i
Cc1ccc(-c2c(C(=O)N/N=C/c3c[nH]c4ccccc34)nnn2-c2nonc2N)cc1	i	i	i	i	i
O=c1c2c(-c3ccccc3)csc2ncn1/N=C/c1ccc(O)c([N+](=O)[O-])c1	i	i	i	i	i
COc1ccc(CN(CCC(c2ccccc2)C2CCOC(C)(C)C2)C(C)=O)cc1 (stereo not drawn)	i	i	i	i	i
CC1CCCCC12NC(=O)N(CC(=O)NCCc1ccccn1)C2=O (stereo not drawn)	i	i	i	i	i
COC(=O)c1cc(C(=O)c2c(C)cc3ccccn23)cc([N+](=O)[O-])c1	i	i	i	i	i
c1ccc2c(-c3[nH]ncc3CNCCCn3ncc4ccccc43)cccc2c1	i	64*	i	i	i
COc1ccc(CN(C2CCCCC2C)S(=O)(=O)c2ccc(S(=O)(=O)N(C)C)cc2)cc1OC (stereo not drawn)	23*	i	i	i	i
SMILES	TRPC4 PAM	TRPC4 agonist	TRPC6 inh	TRPC6 activator	TRPC4 block
CC(Sc1nnnn1-c1ccccc1)C(=O)Nc1ccccc1-c1ccccc1 (stereo not drawn)	i	i	i	i	i
CCn1c(N2CCN(C(=S)Nc3ccc(OC)cc3)CC2)nc2ccccc21	i	52*	i	i	i
O=C(c1ccco1)N1CCN(C/C=C/c2ccccc2)CC1	i	i	i	i	-5*
CN(C1=C(N2CCCCC2)C(=O)c2ccccc2C1=O)c1ccccc1	i	i	-7.2*	i	i
CN(C)C(CNC(=O)CCNC(=O)c1ccc(Br)cc1)c1ccco1 (stereo not drawn)	i	i	i	i	i
COc1ccc(C(=O)N2CCN(c3ccccn3)CC2)cc1[N+](=O)[O-]	i	i	i	i	i
CNC(=O)c1ccc(Nc2nnc(-c3ccc(O)cc3)c3ccccc23)cc1	i	i	i	i	i
CCn1nc(C(C)C)cc1C(=O)N1CCCC(CO)(Cc2ccc(F)cc2F)C1 (stereo not drawn)	i	i	i	i	i
O=C(N/N=C\c1ccccn1)C1COc2cc3ccccc3cc2O1 (stereo not drawn)	i	53*	i	i	i
CC(C)OCCCn1c(=N)c(C(N)=S)cc2c(=O)n3ccccc3nc21	i	i	-7.6*	i	i
Cc1ccc(NC(=O)NCC(c2ccccc2)N(C)C)cc1 (stereo not drawn)	i	46*	i	i	i
CCc1ccccc1NC(=O)CNC(=O)c1ccc(-n2cncn2)c([N+](=O)[O-])c1	i	i	i	i	i
COc1ccc(CNC(=O)C(C)NCc2ccc(S(N)(=O)=O)cc2)cc1 (stereo not drawn)	i	i	i	i	-8*
Cc1cc(S(=O)(=O)NC2CCN(Cc3ccccc3)CC2)c(C)cc1Cl	20*	i	i	i	i
COc1ccc(NC(=O)CC2Nc3cccc4cccc(c34)NC2=O)cc1 (stereo not drawn)	i	i	i	i	i
COc1ccc(CCN=C(N)Nc2nc(C)cc(C)n2)cc1	i	i	i	i	-6*
O=C(c1nc2ccc(Cl)cn2c1CNCC[C@@H]1C[C@@H]2C=C[C@H]1C2)N1CCCCCCC1	i	64*	i	i	i
COc1ccc(Br)cc1CNC(C)c1ccccc1 (stereo not drawn)	i	i	i	i	-6*
CC(=O)Nc1ccc(C(=O)NCC(c2ccco2)N(C)C)cc1 (stereo not drawn)	i	i	i	i	i
COc1ccc(CCNCC(O)COc2cccc(Br)c2)cc1OC (stereo not drawn)	i	i	i	i	i
O=c1onc(-c2ccc(Cl)cc2Cl)n1-c1cccnc1	i	i	i	i	i
